Data reported in ChEMBL document CHEMBL2040797, “Synthesis of benzimidazoles bearing oxadiazole nucleus as anticancer agents” (2012).

How the values were obtained:
Format in all cases: functional
A498 = assay: Growth inhibition of human A498 cells at 10 uM after 48 hrs by sulforhodamine B assay; conditions: A498, 48 h, read-out: GI
How it was run: (§1)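 NCI one-dose primary screen at 10 (printed mM) across the 60-line panel. Cells in RPMI 1640 with 5% FBS and 2 mM L-glutamine, plated at 5000–40,000 cells/well and incubated 24 h before dosing. Exposure 48 h at 37 °C, 5% CO2. Adherent cells were fixed with cold TCA, suspension cells fixed after settling. SRB stain, absorbance 515 nm. Reported as percent growth of treated cells relative to control.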

PC-3 [1] = assay: Cytotoxicity against human PC3 cells after 48 hrs by sulforhodamine B assay; conditions: PC-3, 48 h
How it was run: (§2)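 NCI 60-panel screen. Cells were grown in RPMI 1640 with 5% FBS and L-glutamine and plated at 5000–40,000 cells/well according to doubling time. They were preincubated 24 h at 37 °C, 5% CO2, then exposed 48 h to five 10-fold dilutions. Adherent cells were fixed with cold TCA, final 10%; suspension cells were fixed after settling. Cells were stained with 0.4% SRB and read at 515 nm. Tz/C/Ti growth curves gave GI50, TGI and LC50.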

MDA-MB-468 = assay: Growth inhibition of human MDA-MB-468 cells at 10 uM after 48 hrs by sulforhodamine B assay; conditions: MDA-MB-468, 48 h, read-out: GI; how it was run: as §1
HOP-62 = assay: Growth inhibition of human HOP62 cells at 10 uM after 48 hrs by sulforhodamine B assay; conditions: HOP-62, 48 h, read-out: GI; how it was run: as §1
MDA-MB-231 [2] = assay: Cytotoxicity against human MDA-MB-231 cells after 48 hrs by sulforhodamine B assay; conditions: MDA-MB-231, 48 h; how it was run: as §2
BT-549 [3] = assay: Growth inhibition of human BT549 cells at 10 uM after 48 hrs by sulforhodamine B assay; conditions: BT-549, 48 h, read-out: GI; how it was run: as §1
PC-3 [4] = assay: Growth inhibition of human PC3 cells at 10 uM after 48 hrs by sulforhodamine B assay; conditions: PC-3, 48 h, read-out: GI; how it was run: as §1
BT-549 [5] = assay: Cytotoxicity against human BT549 cells after 48 hrs by sulforhodamine B assay; conditions: BT-549, 48 h; how it was run: as §2
DU-145 = assay: Cytotoxicity against human DU145 cells after 48 hrs by sulforhodamine B assay; conditions: DU-145, 48 h; how it was run: as §2
M14 = assay: Cytotoxicity against human M14 cells after 48 hrs by sulforhodamine B assay; conditions: M14, 48 h; how it was run: as §2
SR = assay: Cytotoxicity against human SR cells after 48 hrs by sulforhodamine B assay; how it was run: as §2
UO-31 = assay: Growth inhibition of human UO31 cells at 10 uM after 48 hrs by sulforhodamine B assay; conditions: UO-31, 48 h, read-out: GI
How it was run: (§3)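 NCI-60 single-dose screen. Cells grown in RPMI 1640 with 5% FBS and L-glutamine, plated at 5000–40,000 cells/well by doubling time, and preincubated 24 h at 37 °C, 5% CO2. Compound stocks in DMSO, added at one concentration, then incubated 48 h. Adherent cells fixed with cold TCA (10% final), stained with 0.4% SRB, dye solubilized in 10 mM Tris base, A515 read. Reported as percent growth relative to untreated control.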

UACC-257 = assay: Growth inhibition of human UACC257 cells at 10 uM after 48 hrs by sulforhodamine B assay; conditions: UACC-257, 48 h, read-out: GI; how it was run: as §3
NCI/ADR-RES = assay: Cytotoxicity against human NCI/ADR-RES cells after 48 hrs by sulforhodamine B assay; how it was run: as §2
ACHN = assay: Cytotoxicity against human ACHN cells after 48 hrs by sulforhodamine B assay; how it was run: as §2
786-0 = assay: Cytotoxicity against human 786-0 cells after 48 hrs by sulforhodamine B assay; conditions: 786-0, 48 h; how it was run: as §2
SN12C = assay: Growth inhibition of human SN12C cells at 10 uM after 48 hrs by sulforhodamine B assay; conditions: read-out: GI; how it was run: as §3
NCI-H522 = assay: Growth inhibition of human NCI-H522 cells at 10 uM after 48 hrs by sulforhodamine B assay; conditions: NCI-H522, 48 h, read-out: GI; how it was run: as §1
CCRF-CEM = assay: Growth inhibition of human CCRF-CEM cells at 10 uM after 48 hrs by sulforhodamine B assay; conditions: read-out: GI; how it was run: as §1
SK-MEL-28 = assay: Growth inhibition of human SK-MEL-28 cells at 10 uM after 48 hrs by sulforhodamine B assay; conditions: SK-MEL-28, 48 h, read-out: GI; how it was run: as §3
MOLT-4 = assay: Growth inhibition of human MOLT4 cells at 10 uM after 48 hrs by sulforhodamine B assay; conditions: MOLT-4, 48 h, read-out: GI; how it was run: as §1
MDA-MB-231 [6] = assay: Growth inhibition of human MDA-MB-231 cells at 10 uM after 48 hrs by sulforhodamine B assay; conditions: MDA-MB-231, 48 h, read-out: GI; how it was run: as §1
IGROV-1 = assay: Cytotoxicity against human IGROV1 cells after 48 hrs by sulforhodamine B assay; conditions: IGROV-1, 48 h; how it was run: as §2
NCI-H23 = assay: Growth inhibition of human NCI-H23 cells at 10 uM after 48 hrs by sulforhodamine B assay; conditions: NCI-H23, 48 h, read-out: GI; how it was run: as §1
OVCAR-5 [7] = assay: Growth inhibition of human OVCAR5 cells at 10 uM after 48 hrs by sulforhodamine B assay; conditions: OVCAR-5, 48 h, read-out: GI; how it was run: as §1
OVCAR-5 [8] = assay: Cytotoxicity against human OVCAR5 cells after 48 hrs by sulforhodamine B assay; conditions: OVCAR-5, 48 h; how it was run: as §2
SNB-19 = assay: Growth inhibition of human SNB19 cells at 10 uM after 48 hrs by sulforhodamine B assay; conditions: SNB-19, 48 h, read-out: GI; how it was run: as §3
A549 = assay: Growth inhibition of human A549 cells at 10 uM after 48 hrs by sulforhodamine B assay; conditions: A549, 48 h, read-out: GI; how it was run: as §1
SK-OV-3 = assay: Growth inhibition of human SKOV3 cells at 10 uM after 48 hrs by sulforhodamine B assay; conditions: SK-OV-3, 48 h, read-out: GI; how it was run: as §3
HCC 2998 = assay: Growth inhibition of human HCC2998 cells at 10 uM after 48 hrs by sulforhodamine B assay; conditions: HCC 2998, 48 h, read-out: GI; how it was run: as §1
[9] = read-out: LC50 (the source's name)

O=C(CCc1nnc(-c2ccc(Cl)cc2Cl)o1)c1nc2ccccc2[nH]1
inhibition of growth at 10 µM (A498): 41.6% | GI50 (PC-3 [1]): 3.71 µM | TGI (PC-3 [1]): 100 µM | CC50 (PC-3 [1]; [9]): 100 µM | inhibition of growth at 10 µM (MDA-MB-468): 102% | inhibition of growth at 10 µM (HOP-62): 28.4% | GI50 (MDA-MB-231 [2]): 2.68 µM | TGI (MDA-MB-231 [2]): 42.6 µM | CC50 (MDA-MB-231 [2]; [9]): 100 µM | inhibition of growth at 10 µM (BT-549 [3]): 43.6% | inhibition of growth at 10 µM (PC-3 [4]): 46.9% | GI50 (BT-549 [5]): 7.54 µM | TGI (BT-549 [5]): 92.5 µM | CC50 (BT-549 [5]; [9]): 100 µM | GI50 (DU-145): 17.8 µM | TGI (DU-145): 100 µM | CC50 (DU-145; [9]): 100 µM | GI50 (M14): 5.86 µM | TGI (M14): 31.5 µM | CC50 (M14; [9]): 100 µM | GI50 (SR): 2.63 µM | TGI (SR): 15.2 µM | CC50 (SR; [9]): 100 µM | inhibition of growth at 10 µM (UO-31): 48% | inhibition of growth at 10 µM (UACC-257): 21.4% | GI50 (NCI/ADR-RES): 5.4 µM | TGI (NCI/ADR-RES): 100 µM | CC50 (NCI/ADR-RES; [9]): 100 µM | GI50 (ACHN): 11.9 µM | TGI (ACHN): 100 µM | CC50 (ACHN; [9]): 100 µM | GI50 (786-0): 10.7 µM | TGI (786-0): 45.5 µM | CC50 (786-0; [9]): 100 µM | inhibition of growth at 10 µM (SN12C): 38.8% | inhibition of growth at 10 µM (NCI-H522): 50.2% | inhibition of growth at 10 µM (CCRF-CEM): 52.7% | inhibition of growth at 10 µM (SK-MEL-28): 17.3% | inhibition of growth at 10 µM (MOLT-4): 79.3% | inhibition of growth at 10 µM (MDA-MB-231 [6]): 61.7% | GI50 (IGROV-1): 5.26 µM | TGI (IGROV-1): 39.1 µM | CC50 (IGROV-1; [9]): 100 µM | inhibition of growth at 10 µM (NCI-H23): 38.1% | inhibition of growth at 10 µM (OVCAR-5 [7]): 18.9% | GI50 (OVCAR-5 [8]): 7.82 µM | TGI (OVCAR-5 [8]): 100 µM | CC50 (OVCAR-5 [8]; [9]): 100 µM | inhibition of growth at 10 µM (SNB-19): 24.9% | inhibition of growth at 10 µM (A549): 30.3% | inhibition of growth at 10 µM (SK-OV-3): 35.2% | inhibition of growth at 10 µM (HCC 2998): 34.1%
